Laboratory results reported in ChEMBL document CHEMBL3124843, “Synthesis, cytostatic, antimicrobial, and anti-HCV activity of 6-substituted 7-(het)aryl-7-deazapurine ribonucleosides” (J Med Chem, 2014).
Active and inactive are the calls of the source. The rule behind the calls is not given here.

Experiments:
[1] = Cytotoxicity against human HuH7 cells infected with Hepatitis C virus subtype 2a; type: cell-based, Huh-7
Hepatitis C virus [2] = assay: Antiviral activity against Hepatitis C virus subtype 2a infected in human HuH7 cells; type: functional, organism-based, Hepacivirus hominis; conditions: genotype 2a, Huh-7
[3] = Cytotoxicity against human HuH7 cells infected with Hepatitis C virus subtype 1b; type: cell-based, Huh-7
Hepatitis C virus [4] = assay: Antiviral activity against Hepatitis C virus subtype 1b infected in human HuH7 cells; type: functional, organism-based, Hepacivirus hominis; conditions: genotype 1b, Huh-7
Candida tropicalis = assay: Antifungal activity against Candida tropicalis after 48 hrs; type: functional, organism-based
Pichia kudriavzevii = assay: Antifungal activity against Candida crusei after 48 hrs; type: functional, organism-based
Candida parapsilosis = assay: Antifungal activity against Candida parapsilosis after 48 hrs; type: functional, organism-based
Candida albicans = assay: Antifungal activity against Candida albicans after 48 hrs; type: functional, organism-based
Pseudomonas aeruginosa [5] = assay: Antibacterial activity against multi-resistant Pseudomonas aeruginosa A/16575 after 24 hrs; type: functional, organism-based
Escherichia coli [6] = assay: Antibacterial activity against multi-resistant Escherichia coli C/16702 after 24 hrs; type: functional, organism-based
[7] = tested on: Staphylococcus haemolyticus; assay: Antibacterial activity against methicillin-resistant Staphylococcus haemolyticus A/16568 after 24 hrs; type: functional, organism-based
Staphylococcus aureus [8] = assay: Antibacterial activity against methicillin-resistant Staphylococcus aureus MRSA 4591 after 24 hrs; type: functional, organism-based
Pseudomonas aeruginosa [9] = assay: Antibacterial activity against Pseudomonas aeruginosa CCM 3955 after 24 hrs; type: functional, organism-based
Escherichia coli [10] = assay: Antibacterial activity against Escherichia coli CCM 3954 after 24 hrs; type: functional, organism-based
Staphylococcus aureus [11] = assay: Antibacterial activity against Staphylococcus aureus CCM 3953 after 24 hrs; type: functional, organism-based
Enterococcus faecalis = assay: Antibacterial activity against Enterococcus faecalis CCM 4224 after 24 hrs; type: functional, organism-based
[12] = Antiproliferative activity against human HeLaS3 cells after 72 hrs by XTT assay; type: functional, cell-based; conditions: HeLa S3, 72 h
How it was run: (§1)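 Antiproliferative test on HL-60 promyelocytic leukemia and HeLa S3 cervical carcinoma cells growing in liquid suspension.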

HL-60 = assay: Antiproliferative activity against human HL60 cells after 72 hrs by XTT assay; type: functional, cell-based; conditions: HL-60, 72 h; how it was run: as §1
HepG2 = assay: Antiproliferative activity against human HepG2 cells after 72 hrs by XTT assay; type: functional, cell-based; conditions: HepG2, 72 h
MRC5 = assay: Cytostatic activity against human MRC5 cells after 72 hrs by MTT assay; type: ADME, cell-based; conditions: MRC5, 72 h
How it was run: (§2)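 IC50 is the concentration that cuts cell growth by 50%, read by quantitative metabolic MTT staining after a 3-day treatment. The resistant sublines were made by raising the concentration of the cytotoxic drug step by step. CEM-DNR-bulk (daunorubicin-selected) stably overexpresses mrp-1. K562-TAX (paclitaxel-selected) expresses only mdr-1. HCT116p53−/− carries null p53 alleles. BJ and MRC-5 are nonmalignant fibroblasts.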

BJ = assay: Cytostatic activity against human BJ cells after 72 hrs by MTT assay; type: ADME, cell-based; how it was run: as §2
HCT-116 [13] = assay: Cytostatic activity against p53-deficient human HCT116 cells after 72 hrs by MTT assay; type: functional, cell-based; conditions: HCT-116, 72 h; how it was run: as §2
HCT-116 [14] = assay: Cytostatic activity against human HCT116 cells after 72 hrs by MTT assay; type: functional, cell-based; conditions: HCT-116, 72 h; how it was run: as §2
A549 = assay: Cytostatic activity against human A549 cells after 72 hrs by MTT assay; type: functional, cell-based; conditions: A549, 72 h; how it was run: as §2
K562 [15] = assay: Cytostatic activity against paclitaxel-resistant human K562 cells after 72 hrs by MTT assay; type: functional, cell-based; conditions: K562, 72 h; how it was run: as §2
K562 [16] = assay: Cytostatic activity against human K562 cells after 72 hrs by MTT assay; type: functional, cell-based; conditions: K562, 72 h; how it was run: as §2
[17] = Cytostatic activity against human CEM-DNR-bulk cells after 72 hrs by MTT assay; type: functional, cell-based; how it was run: as §2
CCRF-CEM = assay: Cytostatic activity against human CCRF-CEM cells after 72 hrs by MTT assay; type: functional, cell-based; how it was run: as §2

Compound	CC50 [1] [µM]	EC50 (Hepatitis C virus [2]) [µM]	CC50 [3] [µM]	EC50 (Hepatitis C virus [4]) [µM]	Activity (Candida tropicalis)	Activity (Pichia kudriavzevii)	Activity (Candida parapsilosis)	Activity (Candida albicans)	Activity (Pseudomonas aeruginosa [5])	Activity (Escherichia coli [6])	Activity [7]	Activity (Staphylococcus aureus [8])	Activity (Pseudomonas aeruginosa [9])	Activity (Escherichia coli [10])	Activity (Staphylococcus aureus [11])	Activity (Enterococcus faecalis)	IC50 [12] [µM]	IC50 (HL-60) [µM]	IC50 (HepG2) [µM]	IC50 (MRC5) [µM]	also measured
Nc1nc2c(c(-c3ccccc3)cn2[C@@H]2O[C@H](CO)[C@@H](O)[C@H]2O)c(=O)[nH]1	> 44	> 44	> 44	> 44	inactive	inactive	inactive	inactive	inactive	inactive	inactive	inactive	inactive	inactive	inactive	inactive	> 20	> 20	> 20	> 100	IC50 (BJ): > 100 µM; IC50 (HCT-116 [13]): > 20 µM; IC50 (HCT-116 [14]): > 20 µM; IC50 (A549): > 100 µM; IC50 (K562 [15]): > 20 µM; IC50 (K562 [16]): > 20 µM; IC50 [17]: > 20 µM; IC50 (CCRF-CEM): > 100 µM
Cc1ncnc2c1c(-c1cccs1)cn2[C@@H]1O[C@H](CO)[C@@H](O)[C@H]1O	> 44	> 44	> 44	6.67	inactive	inactive	inactive	inactive	inactive	inactive	inactive	inactive	inactive	inactive	inactive	inactive	> 15	5.73	> 15	> 100	IC50 (BJ): > 100 µM; IC50 (HCT-116 [13]): > 20 µM; IC50 (HCT-116 [14]): > 20 µM; IC50 (A549): > 20 µM; IC50 (K562 [15]): > 20 µM; IC50 (K562 [16]): > 20 µM; IC50 [17]: > 20 µM; IC50 (CCRF-CEM): > 20 µM
CN(C)c1ncnc2c1c(-c1ccccc1)cn2[C@@H]1O[C@H](CO)[C@@H](O)[C@H]1O	> 44	> 44	> 44	26.9	inactive	inactive	inactive	inactive	inactive	inactive	inactive	inactive	inactive	inactive	inactive	inactive	> 20	> 20	> 20	> 100	IC50 (BJ): > 100 µM; IC50 (HCT-116 [13]): > 20 µM; IC50 (HCT-116 [14]): > 20 µM; IC50 (A549): > 100 µM; IC50 (K562 [15]): > 20 µM; IC50 (K562 [16]): > 20 µM; IC50 [17]: > 20 µM; IC50 (CCRF-CEM): > 20 µM
CN(C)c1ncnc2c1ccn2[C@@H]1O[C@H](CO)[C@@H](O)[C@H]1O	> 44	0.97	> 44	0.27	inactive	inactive	inactive	inactive	inactive	inactive	inactive	inactive	inactive	inactive	inactive	inactive	10.6	0.87	1.81	58.2	IC50 (BJ): 5.3 µM; IC50 (HCT-116 [13]): 5.09 µM; IC50 (HCT-116 [14]): 18.4 µM; IC50 (A549): > 20 µM; IC50 (K562 [15]): 0.89 µM; IC50 (K562 [16]): 5.28 µM; IC50 [17]: 2.6 µM; IC50 (CCRF-CEM): 0.63 µM
Cc1nc(N)c2c(-c3ccoc3)cn([C@@H]3O[C@H](CO)[C@@H](O)[C@H]3O)c2n1	> 44	> 44	> 44	> 44	inactive	inactive	inactive	inactive	inactive	inactive	inactive	inactive	inactive	inactive	inactive	inactive	> 20	> 20	> 20	> 100	IC50 (BJ): > 100 µM; IC50 (HCT-116 [13]): > 20 µM; IC50 (HCT-116 [14]): > 20 µM; IC50 (A549): > 20 µM; IC50 (K562 [15]): > 20 µM; IC50 (K562 [16]): > 20 µM; IC50 [17]: > 20 µM; IC50 (CCRF-CEM): > 100 µM
Cc1ncnc2c1c(-c1ccsc1)cn2[C@@H]1O[C@H](CO)[C@@H](O)[C@H]1O	> 44	> 44	> 44	4.47	inactive	inactive	inactive	inactive	inactive	inactive	inactive	inactive	inactive	inactive	inactive	inactive	14.3	0.35	4.72	> 100	IC50 (BJ): 96.9 µM; IC50 (HCT-116 [13]): 1.43 µM; IC50 (HCT-116 [14]): 0.46 µM; IC50 (A549): > 20 µM; IC50 (K562 [15]): 5.55 µM; IC50 (K562 [16]): 0.32 µM; IC50 [17]: 8.56 µM; IC50 (CCRF-CEM): 11.2 µM
CSc1ncnc2c1c(-c1ccoc1)cn2[C@@H]1O[C@H](CO)[C@@H](O)[C@H]1O	> 44	> 44	> 44	4.72	inactive	inactive	inactive	inactive	inactive	inactive	inactive	inactive	inactive	inactive	inactive	inactive	5.39	0.36	> 15	> 100	IC50 (BJ): 98.8 µM; IC50 (HCT-116 [13]): 0.1 µM; IC50 (HCT-116 [14]): 0.04 µM; IC50 (A549): 0.28 µM; IC50 (K562 [15]): 3.25 µM; IC50 (K562 [16]): 0.06 µM; IC50 [17]: > 20 µM; IC50 (CCRF-CEM): 14.2 µM
Cc1nc(N)c2c(-c3ccsc3)cn([C@@H]3O[C@H](CO)[C@@H](O)[C@H]3O)c2n1	> 44	> 44	> 44	28.7	inactive	inactive	inactive	inactive	inactive	inactive	inactive	inactive	inactive	inactive	inactive	inactive	> 20	> 20	> 20	> 100	IC50 (BJ): > 100 µM; IC50 (HCT-116 [13]): > 20 µM; IC50 (HCT-116 [14]): > 20 µM; IC50 (A549): > 20 µM; IC50 (K562 [15]): > 20 µM; IC50 (K562 [16]): > 20 µM; IC50 [17]: > 20 µM; IC50 (CCRF-CEM): > 20 µM
CSc1ncnc2c1c(-c1ccsc1)cn2[C@@H]1O[C@H](CO)[C@@H](O)[C@H]1O	> 44	> 44	> 44	10.9	inactive	inactive	inactive	inactive	inactive	inactive	inactive	inactive	inactive	inactive	inactive	inactive	> 20	4.59	> 15	> 100	IC50 (BJ): 95.8 µM; IC50 (HCT-116 [13]): > 20 µM; IC50 (HCT-116 [14]): > 20 µM; IC50 (A549): > 20 µM; IC50 (K562 [15]): > 20 µM; IC50 (K562 [16]): 0.45 µM; IC50 [17]: > 20 µM; IC50 (CCRF-CEM): > 20 µM
